≈ marks a conversion by molar mass, not a printed value.
What was measured:
Assay type in all cases: functional
Enterococcus faecium [1] = assay: Antibacterial activity against quinupristin-dalfopristin resistant and ermB gene expressing Enterococcus faecium isolate CS098 containing streptogramin A resistance genes vatG and vgaD isolated from poultry stool samples
Enterococcus faecium [2] = assay: Antibacterial activity against quinupristin-dalfopristin resistant and ermB and vanA gene expressing Enterococcus faecium isolate A15 containing streptogramin A resistance genes vatG and vgaD isolated from poultry stool samples
How it was run: (§1)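 Isolates were recovered from fecal samples (human, poultry, swine; 2000/2003) or retail meat (2003). Samples were enriched in Enterococcosel broth for 48 h at 37°C, then streaked on Enterococcosel agar containing Q-D at 2 μg/ml to select resistant E. faecium. vatG and vgaD were detected by PCR with gene-specific primers: 30 cycles, annealing at 55°C.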

Enterococcus faecium [3] = assay: Antibacterial activity against quinupristin-dalfopristin resistant and ermB gene expressing Enterococcus faecium isolate CS103 containing streptogramin A resistance genes vatG and vgaD isolated from poultry stool samples
Enterococcus faecium [4] = assay: Antibacterial activity against quinupristin-dalfopristin resistant Enterococcus faecium isolate ES022 containing streptogramin A resistance genes vatG and vgaD isolated from swine stool samples
Enterococcus faecium [5] = assay: Antibacterial activity against quinupristin-dalfopristin resistant and ermB gene expressing Enterococcus faecium isolate CS106 containing streptogramin A resistance genes vatG and vgaD isolated from poultry stool samples
Enterococcus faecium [6] = assay: Antibacterial activity against quinupristin-dalfopristin resistant and ermB gene expressing Enterococcus faecium isolate JS79 containing streptogramin A resistance genes vatG and vgaD isolated from healthy human stool samples
Enterococcus faecium [7] = assay: Antibacterial activity against quinupristin-dalfopristin resistant and vanA gene expressing Enterococcus faecium isolate GAV04 containing streptogramin A resistance genes vatG and vgaD isolated from chicken meat samples
Enterococcus faecium [8] = assay: Antibacterial activity against quinupristin-dalfopristin resistant and vanA gene expressing Enterococcus faecium isolate GAV12 containing streptogramin A resistance genes vatG and vgaD isolated from chicken meat samples; how it was run: as §1
Enterococcus faecium [9] = assay: Antibacterial activity against quinupristin-dalfopristin resistant and ermB gene expressing Enterococcus faecium isolate AS115 containing streptogramin A resistance genes vatG and vgaD isolated from poultry stool samples; how it was run: as §1
Enterococcus faecium [10] = assay: Antibacterial activity against quinupristin-dalfopristin resistant and ermB gene expressing Enterococcus faecium isolate CS121 containing streptogramin A resistance genes vatG and vgaD isolated from poultry stool samples
Enterococcus faecium [11] = assay: Antibacterial activity against quinupristin-dalfopristin resistant and ermB and vanA gene expressing Enterococcus faecium isolate C19 containing streptogramin A resistance genes vatG and vgaD isolated from poultry stool samples
Enterococcus faecium [12] = assay: Antibacterial activity against quinupristin-dalfopristin resistant and ermB gene expressing Enterococcus faecium isolate KS46 containing streptogramin A resistance genes vatG and vgaD isolated from healthy human stool samples
Enterococcus faecium [13] = assay: Antibacterial activity against quinupristin-dalfopristin abd erythromycin sensitive aEnterococcus faecium U201 transconjugants receiving ermB genes and vatG gene from quinupristin-dalfopristin resistant Enterococcus faecium isolate
How it was run: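 Transconjugants came from broth mating: donor and recipient overnight M17 cultures were mixed 1:1 into fresh M17 broth for 6 h at 37°C. Selection was on BHI agar with erythromycin (100 μg/ml) and ampicillin (100 μg/ml) for 24 h at 37°C. The erythromycin and Q-D MICs were compared with the donor's.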

| SMILES | MIC (Enterococcus faecium [1]) [µg/mL] | MIC (Enterococcus faecium [2]) [µg/mL] | MIC (Enterococcus faecium [3]) [µg/mL] | MIC (Enterococcus faecium [4]) [µg/mL] | MIC (Enterococcus faecium [5]) [µg/mL] | MIC (Enterococcus faecium [6]) [µg/mL] | MIC (Enterococcus faecium [7]) [µg/mL] | MIC (Enterococcus faecium [8]) [µg/mL] | MIC (Enterococcus faecium [9]) [µg/mL] | MIC (Enterococcus faecium [10]) [µg/mL] | MIC (Enterococcus faecium [11]) [µg/mL] | MIC (Enterococcus faecium [12]) [µg/mL] | MIC (Enterococcus faecium [13]) [µg/mL] |
| --- | --- | --- | --- | --- | --- | --- | --- | --- | --- | --- | --- | --- | --- |
| CN[C@H](CC(C)C)C(=O)N[C@H]1C(=O)N[C@@H](CC(N)=O)C(=O)N[C@H]2C(=O)N[C@H]3C(=O)N[C@H](C(=O)N[C@H](C(=O)O)c4cc(O)cc(O)c4-c4cc3ccc4O)[C@H](O)c3ccc(c(Cl)c3)Oc3cc2cc(c3O[C@@H]2O[C@H](CO)[C@@H](O)[C@H](O)[C@H]2O[C@H]2C[C@](C)(N)[C@H](O)[C@H](C)O2)Oc2ccc(cc2Cl)[C@H]1O [VANCOMYCIN] | < 1 | 256 (≈ 177 µM) | < 1 | < 1 | < 1 | < 1 | 256 (≈ 177 µM) | 256 (≈ 177 µM) | < 1 | < 1 | 256 (≈ 177 µM) | < 1 | – |
| CC[C@H]1OC(=O)[C@H](C)[C@@H](O[C@H]2C[C@@](C)(OC)[C@@H](O)[C@H](C)O2)[C@H](C)[C@@H](O[C@@H]2O[C@H](C)C[C@H](N(C)C)[C@H]2O)[C@](C)(O)C[C@@H](C)C(=O)[C@H](C)[C@@H](O)[C@]1(C)O [ERYTHROMYCIN] | 256 (≈ 349 µM) | 256 (≈ 349 µM) | 256 (≈ 349 µM) | 0.1 (≈ 0.136 µM) | 256 (≈ 349 µM) | 256 (≈ 349 µM) | < 1 | < 1 | 256 (≈ 349 µM) | 256 (≈ 349 µM) | 256 (≈ 349 µM) | 256 (≈ 349 µM) | 256 (≈ 349 µM) |
